The structures appear in SMILES notation. Activity calls are given as the source filed them.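 The calls were made as follows, unless noted: active = inhibition above 20% together with a positive visual image hit; inconclusive = visual image hit but inhibition not above 20%; inactive = no visual image hit.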

Assay [1] can be described thus: inhibitors of TNFa-induced NFkB p65 translocation, primary screen, imaging, HUVEC, MLSMR starter and 10KST1 sets (AID 438).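 Also: compound added about 3h40 before a 20 min TNFalpha stimulation.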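 As to inhibition: signal is the nuclear over cytoplasmic p65 intensity ratio per well.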 The note with it: HUVEC TNFa-induced p65 nuclear translocation; cell count: measured here: nuclei count (cytotoxicity indicator), at 2.08 µM; inhibition: at 2 µM, stronger effect = higher value, 0% TNFa-plus-vehicle, 100% no-TNFa wells.
The nature of assay [2]: inhibitors of mutant huntingtin aggregation, primary screen, imaging, exon1htt(103Q)mCFP cells, high-content imaging (AID 483;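 active = visual image review flags a hit and inhibition of aggregation exceeds 20%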;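 also: compound exposure lasted 3 days before fixation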;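 as to nuclei count: percent of the per-plate median nuclei count of sample wells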). The settings on record: exon1htt(103Q)mCFP cell line, aggregate imaging, at 2 µM; inhibition of aggregation: stronger effect = higher value; nuclei count: measured here: cell count, toxicity.
The nature of assay [3]: inhibitors of E-selectin induction by TNFa, primary screen, imaging, HUVEC, immunofluorescence, MLSMR starter and 10KST1 sets (AID 487;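 active = visually confirmed hit in the image check and inhibition above 20%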;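 as to inhibition: signal is fraction of cell area covered by stained E-selectin grains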;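 as to nuclei count: 100% = median nuclei count of all wells on the same plate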). The settings on record: HUVEC TNFalpha-induced E-selectin immunofluorescence imaging, at 2 µM; inhibition: stronger effect = higher value; nuclei count: measured here: cell number, toxicity.
Assay [4] concerns the target Voltage-gated potassium channel subunit beta-2 (Rattus norvegicus) (UniProt P62483). Briefly: KvBeta enzyme negative modulators, primary screen, biochemical, NADPH fluorescence (AID 622;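 active = fluorescence slope higher than the sample average by over 3 SD, cut at about -0.22 in these data, passing the limit was not always enough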;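 also: slope of raw intensity against log time taken from 70 to 1610 s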). The settings on record: recombinant KvBeta, 4-cyanobenzaldehyde reduction, at 10 µM, stronger effect = higher value.
Assay [5] shares this target. Briefly: KvBeta positive modulators, primary screen, biochemical, NADPH fluorescence (AID 623;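 active = NADPH fluorescence slope more negative than the mean of all samples by about 3 SD, 99.7% confidence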;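 also: fluorescence intensity change per second fitted from 20 to 320 s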). The settings on record: Recombinant KvBeta, NADPH fluorescence decrease slope, 10 min; at 10 µM; stronger effect = lower value.
Assay [6] concerns the target Muscarinic acetylcholine receptor M4 (Homo sapiens) (UniProt P08173). The assay can be described thus: compounds altering M4/GIRK thallium flux, either direction, primary screen, M4 allosteric agonist project, cell-based, HEK293 M4/GIRK, BTC-AM (AID 625;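 active = fluorescence slope after compound addition differing from the mean of all tested samples at 99.7% confidence, mostly higher but some lower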;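 also: thallium influx through GIRK channels coupled to M4 in HEK293 cells with BTC-AM dye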). The settings on record: at 10 µM, actives lie on both sides. An outline of the steps: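 Material – HEK293 cells with M4 receptor and GIRK channels · Buffer or medium – pH 7.3 thallium assay buffer · Doses – one dose, 10 µM final · Timing – cells overnight at 37 °C, BTC-AM loading 1 h, reads 2 min total · Measured by – kinetic fluorescence with BTC-AM dye · Controls – carbachol and DMSO controls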

Assay [7] can be described thus: inhibitors of Sendai virus-induced IRF3 signaling, primary screen, TLR/RLR signaling modifier project, cell-based, Sendai virus stimulus, luciferase, 10K MLSCN set (AID 602276;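 active = inhibition at or above 50% at 10 µM; inactive = inhibition below 50%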;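 also: firefly luciferase from ISG56 promoter only with Renilla not read in this screen; 0% = Sendai virus plus DMSO and 100% = medium plus DMSO without virus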). The settings on record: HEK293 RL24 IRF3 luciferase reporter, at 10 µM, stronger effect = higher value. A general note: A reporter such as luciferase makes a cellular process visible.
Assay [8] is described as follows: inhibitors of poly I:C-induced TLR3 signaling, primary screen, cell-based, poly I:C stimulus, luciferase, 10K MLSCN set (AID 602277;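 active = inhibition of the reporter signal at or above 50%; inactive = inhibition below 50%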). The settings on record: HEK293-TLR3 RL24 IRF3 luciferase reporter, at 10 µM, stronger effect = higher value.

Voltage-gated potassium channel subunit beta-2 (Rattus norvegicus), sequence (P62483 whole entry, looked up): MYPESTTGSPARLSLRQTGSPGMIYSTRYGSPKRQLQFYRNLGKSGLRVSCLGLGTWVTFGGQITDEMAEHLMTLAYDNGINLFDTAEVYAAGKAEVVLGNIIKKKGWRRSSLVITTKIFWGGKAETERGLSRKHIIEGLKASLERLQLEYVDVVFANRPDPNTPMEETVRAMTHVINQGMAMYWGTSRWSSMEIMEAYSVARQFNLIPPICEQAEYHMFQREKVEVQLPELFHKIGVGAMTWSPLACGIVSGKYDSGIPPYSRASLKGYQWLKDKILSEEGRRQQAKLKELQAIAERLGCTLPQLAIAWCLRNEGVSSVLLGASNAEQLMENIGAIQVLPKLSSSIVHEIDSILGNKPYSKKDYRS
Muscarinic acetylcholine receptor M4 (Homo sapiens), sequence (P08173 whole entry, looked up): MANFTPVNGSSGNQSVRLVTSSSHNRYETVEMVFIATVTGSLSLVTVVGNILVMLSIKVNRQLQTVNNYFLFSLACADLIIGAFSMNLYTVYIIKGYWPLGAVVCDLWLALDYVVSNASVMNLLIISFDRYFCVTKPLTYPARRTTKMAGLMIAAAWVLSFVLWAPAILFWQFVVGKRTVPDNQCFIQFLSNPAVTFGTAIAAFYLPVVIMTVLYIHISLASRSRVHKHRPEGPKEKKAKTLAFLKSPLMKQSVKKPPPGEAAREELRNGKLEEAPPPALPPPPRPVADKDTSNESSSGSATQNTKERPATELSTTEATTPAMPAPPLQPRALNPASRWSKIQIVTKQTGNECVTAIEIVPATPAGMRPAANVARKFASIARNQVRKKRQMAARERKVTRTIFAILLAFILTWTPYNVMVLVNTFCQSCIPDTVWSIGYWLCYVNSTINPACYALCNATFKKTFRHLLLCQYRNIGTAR

Turning to `CCn1nnc(-c2ccccc2NC(=O)c2ccc(-n3cnnn3)cc2)n1`, in assay [1], the cell count is 333. For the same molecule, the inhibition in assay [1] is -2.5% (inactive); in assay [3], 1.4% (inactive); in assay [7] it was 15.3% (inactive); in assay [8] it was 15.5% (inactive). The inhibition of aggregation in assay [2] is -19% (inactive). In addition, the results for the nuclei count in assay [2] and in assay [3] were 97.1% and 90.6%, respectively. The fluorescence slope in assay [4] was -0.5 (inactive); in assay [6] it was 0.00365 (inactive). Further, in assay [5], the NADPH fluorescence slope is -0.000135 (inactive).
For `COC(=O)c1ccc(COc2ncnc3c(Cl)cc(Cl)cc23)o1`, the cell count in assay [1] is 406. In addition, the inhibition in assay [1] is -5% (inactive); in assay [3], 59.9% (inactive); in assay [7], 2.59% (inactive); in assay [8], 1.58% (inactive). Besides, the inhibition of aggregation in assay [2] is 25.5% (inactive). Further, the nuclei count is 74.4% in assay [2] and 78.8% in assay [3]. For the same molecule, the fluorescence slope is -0.433 (inactive) in assay [4] and 0.00494 (inactive) in assay [6]. The NADPH fluorescence slope in assay [5] was -0.000426 (inactive).
On to `COc1ccccc1-c1nc(C(F)(F)F)c(OC)o1`, for which, in assay [1], the cell count stood at 469. The inhibition is -3.3% (inactive) in assay [1], -126% (inactive) in assay [3], 21.1% (inactive) in assay [7] and 11.8% (inactive) in assay [8]. The inhibition of aggregation in assay [2] is -0.2% (inactive). Further, the nuclei count in assay [2] amounted to 120%; in assay [3] it was 215%. For the same molecule, the fluorescence slope in assay [4] was -0.423 (inactive); in assay [6], 0.00491 (inactive). In assay [5], the NADPH fluorescence slope is -9.3e-07 (inactive).
For `O=C(O)CCCC(=O)Nc1ccc(Br)cc1C(=O)O`, in assay [1], the cell count was found to be 398. In addition, the inhibition is 3.8% (inactive) in assay [1], 12.5% (inactive) in assay [3], 16.9% (inactive) in assay [7] and 20.6% (inactive) in assay [8]. In assay [2], the inhibition of aggregation is -5.6% (inactive). Besides, the nuclei count turned out to be 108% in assay [2] and 103% in assay [3]. Moreover, the fluorescence slope in assay [4] was -0.57 (inactive); in assay [6] it was 0.00576 (inactive). In addition, in assay [5], the NADPH fluorescence slope is 2.4e-05 (inactive).
For `C/C(N)=C(\C#N)C(=O)NCCc1ccccn1`, the cell count in assay [1] worked out at 326. Moreover, the inhibition in assay [1] was -1.7% (inactive); in assay [3], -26.9% (inactive); in assay [7], 7.83% (inactive); in assay [8], 13.8% (inactive). Moreover, the inhibition of aggregation in assay [2] was -11.6% (inactive). In addition, the nuclei count in assay [2] amounted to 106%; in assay [3], 102%. Moreover, the fluorescence slope in assay [4] was -0.613 (inactive); in assay [6] it was 0.00369 (inactive). In addition, in assay [5], the NADPH fluorescence slope was 2e-05 (inactive).
As for `COc1ccc(-c2nc(N3CCCC3)[nH]c(=O)c2C#N)cc1`, the cell count in assay [1] was 373. Also, the inhibition is -48.5% (inactive) in assay [1], -50.2% (inactive) in assay [3], 18.9% (inactive) in assay [7] and 13% (inactive) in assay [8]. For the same molecule, the inhibition of aggregation in assay [2] is -7.1% (inactive). Further, the nuclei count in assay [2] turned out to be 107%; in assay [3], 114%. Besides, the fluorescence slope was -0.471 (inactive) in assay [4] and 0.0047 (inactive) in assay [6]. In addition, the NADPH fluorescence slope in assay [5] was -1.8e-05 (inactive).
Regarding `CN(C)S(=O)(=O)c1ccc(C(=O)N2CCC(c3nc4ccccc4o3)CC2)cc1`, the cell count in assay [1] was determined as 468. Also, the inhibition is 8.2% (inactive) in assay [1], 40.1% (inactive) in assay [3], 10.5% (inactive) in assay [7] and 12.2% (inactive) in assay [8]. Further, the inhibition of aggregation in assay [2] was -9.7% (inactive). Moreover, the nuclei count in assay [2] was determined as 103%; in assay [3], 95%. In addition, the fluorescence slope in assay [4] was -0.427 (inactive); in assay [6], 0.00556 (inactive). The NADPH fluorescence slope in assay [5] is -9.6e-05 (inactive).
For `CCC(=O)NC1(C(F)(F)F)C(=O)NC(C)=C1C#N` (centres undefined), the cell count in assay [1] came to 382. In addition, the inhibition in assay [1] was 3.6% (inactive); in assay [3] it was -18.8% (inactive); in assay [7], 14.9% (inactive); in assay [8], 25.3% (inactive). Moreover, the inhibition of aggregation in assay [2] is 11.2% (inactive). Moreover, the nuclei count is 98.2% in assay [2] and 105% in assay [3]. Besides, the fluorescence slope in assay [4] is -0.445 (inactive); in assay [6], 0.00561 (inactive). Moreover, in assay [5], the NADPH fluorescence slope was 4.4e-05 (inactive).
In the case of `CCOc1ccc(-n2c(C)nc3c(cnn3-c3ccc(Cl)cc3)c2=O)cc1`, in assay [1], the cell count came out at 238. The inhibition in assay [1] is -9% (inactive); in assay [3] it was 2.1% (inactive); in assay [7], -2.74% (inactive); in assay [8], -8.54% (inactive). For the same molecule, the inhibition of aggregation in assay [2] was -23.6% (inactive). Besides, the nuclei count amounted to 96.9% in assay [2] and 109% in assay [3]. The results for the fluorescence slope in assay [4] and in assay [6] were -0.58 (inactive) and 0.00771 (inactive), respectively. In addition, the NADPH fluorescence slope in assay [5] was -4.1e-06 (inactive).
Consider `O=C(NC1CCc2ccccc21)C1CCN(S(=O)(=O)c2ccc(-n3cnnn3)cc2)CC1` (centres undefined), for which the cell count in assay [1] is 698. Moreover, the inhibition in assay [1] was 7.5% (inactive); in assay [3] it was -37.5% (inactive); in assay [7] it was 15.1% (inactive); in assay [8], 30.1% (inactive). In addition, the inhibition of aggregation in assay [2] is -23.2% (inactive). Besides, the values for the nuclei count in assay [2] and in assay [3] were 118% and 91.8%, respectively. Besides, the fluorescence slope is -0.553 (inactive) in assay [4] and 0.00483 (inactive) in assay [6]. Moreover, the NADPH fluorescence slope in assay [5] was 1.5e-06 (inactive).
For `CCOC(=O)CSC1=Nc2ccccc2C2=NC(CC(=O)NCc3ccc(OC)cc3)C(=O)N12` (centres undefined), the cell count in assay [1] came out at 463. In addition, the inhibition is -13.6% (inactive) in assay [1], -23.1% (inactive) in assay [3], 10.6% (inactive) in assay [7] and 20.5% (inactive) in assay [8]. The inhibition of aggregation in assay [2] is -2.2% (inactive). Further, the nuclei count in assay [2] turned out to be 64.2%; in assay [3] it was 91.7%. The fluorescence slope was -0.476 (inactive) in assay [4] and 0.00508 (inactive) in assay [6]. Further, the NADPH fluorescence slope in assay [5] was -8e-06 (inactive).
As to `COc1ccc(-c2noc(CCC(=O)NCCCN3CCC(Cc4ccccc4)CC3)n2)cc1`, in assay [1], the cell count worked out at 335. The inhibition in assay [1] is 7.8% (inactive); in assay [3], -46.3% (inactive); in assay [7], 3.44% (inactive); in assay [8] it was -1.77% (inactive). In assay [2], the inhibition of aggregation is 2% (inactive). In addition, the nuclei count stood at 94% in assay [2] and 108% in assay [3]. Further, the fluorescence slope in assay [4] is -0.547 (inactive); in assay [6], 0.00434 (inactive). Further, in assay [5], the NADPH fluorescence slope is -2.4e-05 (inactive).
`O=C(C1CCN(S(=O)(=O)c2ccc(-n3cnnn3)cc2)CC1)N1CCN(c2ccccc2)CC1`: the cell count in assay [1] worked out at 464. Also, the inhibition is 4.2% (inactive) in assay [1], -101% (inactive) in assay [3], 18.7% (inactive) in assay [7] and 18.2% (inactive) in assay [8]. The inhibition of aggregation in assay [2] was 3.7% (inactive). For the same molecule, the nuclei count in assay [2] stood at 76.8%; in assay [3] it was 120%. The fluorescence slope in assay [4] was -0.569 (inactive); in assay [6], 0.00595 (inactive). Besides, in assay [5], the NADPH fluorescence slope was -4.3e-05 (inactive).
For `COc1ccc(S(=O)(=O)NC(CC(=O)NCc2ccco2)c2ccco2)cc1` (centres undefined), the cell count in assay [1] stood at 621. Also, the inhibition in assay [1] is 8.2% (inactive); in assay [3] it was -67.3% (inactive); in assay [7] it was 19.3% (inactive); in assay [8], 20.6% (inactive). Moreover, the inhibition of aggregation in assay [2] was 0.5% (inactive). Further, the figures for the nuclei count in assay [2] and in assay [3] were 114% and 97.1%, respectively. In addition, the fluorescence slope was -0.566 (inactive) in assay [4] and 0.00653 (inactive) in assay [6]. Also, the NADPH fluorescence slope in assay [5] was -3e-05 (inactive).

Broadly, the inhibition is the drop in the measured response relative to a control, in per cent.

(Values after PubChem BioAssay.)
